ChEMBL document CHEMBL3046730, “Broad-spectrum antimicrobial activity in vitro of the synthetic peptide D4E1” (J Agric Food Chem, 2001)
Calls of active or inactive are those of the source. The calls are words filed in the database; no cut-off is given here.

Key:
Aspergillus flavus [1] = assay: Antifungal activity against Aspergillus flavus 70-GFP assessed as vacuolization in spores at 6 uM after 8 hr by microscopic analysis relative to control; type: functional, organism-based
Procedure, shortened: (§1)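 A. flavus 70-GFP conidia (10⁶/mL) incubated 8 h at 30 °C with 0–25 µM peptide in 1% PDB. Germ tube and spore morphology examined by GFP fluorescence microscopy (excitation 480 nm, emission 530 nm). Repeated twice.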

Aspergillus flavus [2] = assay: Antifungal activity against Aspergillus flavus 70-GFP assessed as thick germ tube at 25 uM after 8 hr by microscopic analysis relative to control; type: functional, organism-based; procedure, shortened: as §1
Aspergillus flavus [3] = assay: Antifungal activity against Aspergillus flavus 70-GFP assessed as short germ tube at 25 uM after 8 hr by microscopic analysis relative to control; type: functional, organism-based; procedure, shortened: as §1
Phytophthora cinnamomi = assay: Antifungal activity against Phytophthora cinnamomi after 48 hr by microplate assay; type: functional, organism-based
Procedure, shortened: (§2)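 Mycelia grown in 1% PDB 48 h at 28 °C, 90 rpm, blended, adjusted to ~10⁵ fragments/mL. Fragments incubated in 24-well plates with peptide at 2–40 µM final in 1% PDB, 2 mL total, 48 h at 90 rpm. MIC recorded as lowest concentration completely inhibiting growth; three replicate experiments.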

Berkeleyomyces basicola = assay: Antifungal activity against Thielaviopsis basicola SRRC 1277 after 24 to 48 hr; type: functional, organism-based
Procedure, shortened: (§3)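 Conidia diluted to 10⁴/mL (Fusarium) or 10⁵/mL and germinated 8 h at 30 °C (A. flavus, Fusarium, P. italicum) or overnight at 22 °C. Four 50 µL aliquots spread on PDA, colonies counted after 24–48 h at 30 or 22 °C. Percent mortality vs untreated control fitted by dose–response to give IC50; MIC = complete inhibition; two experiments.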

Verticillium dahliae = assay: Antifungal activity against Verticillium dahliae SRRC 1030 after 24 to 48 hr; type: functional, organism-based; procedure, shortened: as §3
Penicillium italicum = assay: Antifungal activity against Penicillium italicum SRRC 2352 after 24 to 48 hr; type: functional, organism-based; procedure, shortened: as §3
Fusarium oxysporum = assay: Antifungal activity against Fusarium oxysporum SRRC 187 after 24 to 48 hr; type: functional, organism-based; procedure, shortened: as §3
Fusarium graminearum = assay: Antifungal activity against Fusarium graminearum SRRC 1042 after 24 to 48 hr; type: functional, organism-based
Procedure, shortened: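 Conidia harvested in 1% PDB (pH 6.0), diluted to 10⁴ conidia/mL, pregerminated 8 h at 30 °C. Germinated conidia exposed to D4E1 in 1% PDB at 30 °C; four aliquots spread on PDA and colonies counted after 24–48 h at 30 °C. Percent mortality vs 0 µM control; IC50 from dose–response fit of two experiments; MIC = complete growth inhibition.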

Fusarium verticillioides = assay: Antifungal activity against Fusarium verticillioides SRRC 1082 after 24 to 48 hr; type: functional, organism-based; procedure, shortened: as §3
Claviceps purpurea = assay: Antifungal activity against Claviceps purpurea SRRC 118 after 24 to 48 hr; type: functional, organism-based; procedure, shortened: as §3
Cercospora kikuchii = assay: Antifungal activity against Cercospora kikuchii SRRC 1078 after 24 to 48 hr; type: functional, organism-based; procedure, shortened: as §3
[4] = tested on: Colletotrichum destructivum; assay: Antifungal activity against Colletotrichum destructivum ATCC 42492 after 24 to 48 hr; type: functional, organism-based; procedure, shortened: as §3
Aspergillus flavus [5] = assay: Antifungal activity against Aspergillus flavus 70-GFP after 24 to 48 hr; type: functional, organism-based
Procedure, shortened: (§4)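 Conidia harvested in 1% PDB (pH 6.0), diluted to 10⁵/mL and germinated before exposure to peptide in 1% PDB. Four 50 µL aliquots plated on PDA and colonies counted after 24–48 h. Percent mortality vs untreated control fitted by dose–response to give IC50; MIC = complete inhibition; each fungus tested at least twice.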

Alternaria alternata = assay: Antifungal activity against Alternaria alternata SRRC 1107 after 24 to 48 hr; type: functional, organism-based; procedure, shortened: as §4
Aspergillus flavus [6] = assay: Antifungal activity against Aspergillus flavus 70-W after 24 to 48 hr; type: functional, organism-based; procedure, shortened: as §3
Aspergillus flavus [7] = assay: Antifungal activity against Aspergillus flavus 70-GFP assessed as vacuolization in spores at 12.5 uM after 8 hr by microscopic analysis relative to control; type: functional, organism-based; procedure, shortened: as §1
Aspergillus flavus [8] = assay: Antifungal activity against Aspergillus flavus 70-GFP assessed as germ tube breakage at 12.5 uM after 8 hr by microscopic analysis relative to control; type: functional, organism-based; procedure, shortened: as §1
Aspergillus flavus [9] = assay: Antifungal activity against Aspergillus flavus 70-GFP assessed as reduction in spore germination at 12.5 uM after 8 hr by microscopic analysis relative to control; type: functional, organism-based
Procedure, shortened: (§5)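 Nongerminated A. flavus 70-GFP conidia (10⁶/mL) exposed to 0–25 µM peptide in 1% PDB, 8 h at 30 °C. Proportion of germinating conidia scored; GFP fluorescence microscopy (ex 480, em 530 nm). Experiment repeated twice; one-way ANOVA with Tukey separation.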

Aspergillus flavus [10] = assay: Antifungal activity against Aspergillus flavus 70-GFP assessed as reduction in spore germination at 25 uM after 8 hr by microscopic analysis relative to control; type: functional; set-up: scale not given: the % may be the effect or the level left; procedure, shortened: as §5
Rhizoctonia solani [11] = assay: Antifungal activity against Rhizoctonia solani SRRC 1443 assessed as appearance of extracellular material surrounding hyphae at 20 uM after 48 hr by microscopic analysis; type: functional, organism-based
Rhizoctonia solani [12] = assay: Antifungal activity against Rhizoctonia solani SRRC 1443 assessed as thin hyphae at 20 uM after 48 hr by microscopic analysis; type: functional, organism-based
Rhizoctonia solani [13] = assay: Antifungal activity against Rhizoctonia solani SRRC 1443 assessed as rough hyphae at 20 uM after 48 hr by microscopic analysis; type: functional, organism-based
Rhizoctonia solani [14] = assay: Antifungal activity against Rhizoctonia solani SRRC 1443 assessed as jagged hyphae at 20 uM after 48 hr by microscopic analysis; type: functional, organism-based
Xanthomonas campestris = assay: Antibacterial activity against Xanthomonas citri subsp. malvacearum race 18 after 24 to 48 hr; type: functional, organism-based, Xanthomonas citri pv. malvacearum
Procedure, shortened: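 X. campestris pv. malvacearum race 18 grown overnight in nutrient broth at 28 °C, 225 rpm, then diluted to 10⁴ CFU/mL. Exposed to D4E1 for 60 min at 28 °C. Four aliquots plated on NB and colonies counted after 24–48 h at 28 °C. Percent mortality vs 0 µM control; IC50 from dose–response curve fit; MIC = complete inhibition; tested twice.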

[15] = tested on: Pseudomonas amygdali pv. tabaci; assay: Antibacterial activity against Pseudomonas syringae pv. tabaci after 24 to 48 hr; type: functional, organism-based
[16] = tested on: Globisporangium ultimum var. sporangiiferum; assay: Antifungal activity against Pythium ultimum var. sporangiiferum after 48 hr by microplate assay; type: functional, organism-based; procedure, shortened: as §2
Rhizoctonia solani [17] = assay: Antifungal activity against Rhizoctonia solani SRRC 1443 after 48 hr by microplate assay; type: functional, organism-based; conditions: SRRC 1443, 48 h; procedure, shortened: as §2
Phytophthora nicotianae = assay: Antifungal activity against Phytophthora parasitica after 48 hr by microplate assay; type: functional, organism-based; procedure, shortened: as §2

## H-FKLRAKIKVRLRAKIKL-OH
Aspergillus flavus [1]
  Activity: Active
Aspergillus flavus [2]
  Activity: Active
Aspergillus flavus [3]
  Activity: Active
Phytophthora cinnamomi
  MIC: 4.67 µM
Berkeleyomyces basicola
  IC50: 0.52 µM
  MIC: 6 µM
Verticillium dahliae
  IC50: 0.6 µM
  MIC: 5.25 µM
Penicillium italicum
  IC50: 5.92 µM
  MIC: 25 µM
Fusarium oxysporum
  IC50: 2.05 µM
  MIC: 12.5 µM
Fusarium graminearum
  IC50: 2.1 µM
  MIC: 25 µM
Fusarium verticillioides
  IC50: 0.88 µM
  MIC: 12.5 µM
Claviceps purpurea
  IC50: 1.6 µM
  MIC: 20 µM
Cercospora kikuchii
  IC50: 8.67 µM
  MIC: 25 µM
[4]
  IC50: 13 µM
  MIC: 25 µM
Aspergillus flavus [5]
  IC50: 11 µM
  MIC: 25 µM
Alternaria alternata
  IC50: 12.4 µM
  MIC: 25 µM
Aspergillus flavus [6]
  IC50: 7.75 µM
  MIC: 25 µM
Aspergillus flavus [7]
  Activity: Active
Aspergillus flavus [8]
  Activity: Active
Aspergillus flavus [9]
  Activity: Active
Aspergillus flavus [10]
  Activity: >75%
Rhizoctonia solani [11]
  Activity: Active
Rhizoctonia solani [12]
  Activity: Active
Rhizoctonia solani [13]
  Activity: Active
Rhizoctonia solani [14]
  Activity: Active
Xanthomonas campestris
  IC50: 0.19 µM
  MIC: 1.25 µM
[15]
  IC50: 0.52 µM
  MIC: 2.25 µM
[16]
  MIC: 13.3 µM
Rhizoctonia solani [17]
  MIC: 26.7 µM
Phytophthora nicotianae
  MIC: 4.67 µM
